Values joined by “and” are separate entries in the source; they are usually repeats but may differ in a detail not shown here. Equal entries are not always repeated.
Experiments:
[1] = system: CT26; assay: Cytotoxicity against mouse CT26 cells after 72 hrs by MTT assay; assay type: functional, cell-based
Outline: (§1)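 Compounds dissolved in DMSO; cells seeded at 5 × 10^3 per well and treated after adherence with a range of concentrations for 72 h, with DMSO as negative control. MTT was added for 4 h at 37 °C in the dark, formazan dissolved in DMSO, and absorbance read. IC50 (μM) was calculated as the mean of three independent experiments.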

[2] = system: MCF7; assay: Cytotoxicity against human MCF7 cells after 72 hrs by MTT assay; assay type: functional, cell-based; outline: as §1
[3] = system: MDA-MB-435; assay: Cytotoxicity against human MDA-MB-435 cells after 72 hrs by MTT assay; assay type: functional, cell-based; outline: as §1
[4] = system: HCT-116; assay: Cytotoxicity against human HCT116 cells after 72 hrs by MTT assay; assay type: functional, cell-based; outline: as §1
[5] = system: MCF-7 (Homo sapiens); assay: Cytotoxicity against human MCF-7 cells after 72 hrs by MTT assay; details: MCF-7, 72 h
[6] = system: PC-3; assay: Cytotoxicity against human PC3 cells after 72 hrs by MTT assay; assay type: functional, cell-based; outline: as §1
[7] = system: A549; assay: Cytotoxicity against human A549 cells after 72 hrs by MTT assay; assay type: functional, cell-based; details: A549, 72 h; outline: as §1
[8] = system: B16-F10; assay: Cytotoxicity against mouse B16F10 cells after 72 hrs by MTT assay; assay type: functional, cell-based; outline: as §1
[9] = system: 4T1; assay: Cytotoxicity against mouse 4T1 cells after 72 hrs by MTT assay; assay type: functional, cell-based; outline: as §1
[10] = system: Mus musculus; assay: Toxicity in BALB/c mouse assessed as mortality at 120 umol/kg, po administered daily once for 12 days; assay type: organism-based; details: in vivo, 288 h
Outline: (§2)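 Male BALB/c mice aged 6-8 weeks, n = 6 per group, received 120 μmol/kg by gavage once daily for 12 days in 10% ethanol, with 10% ethanol alone as the control. Survival was followed over time, and mice were weighed at day 12 and then sacrificed. Small intestine was paraffin-embedded, cut into 5 μm sections, H&E-stained and examined by light microscopy. Student's t test was used.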

[11] = system: Mus musculus; assay: Toxicity in BALB/c mouse assessed as mortality at 120 umol/kg, po administered daily once for 12 days measured on day 8; assay type: organism-based; details: in vivo, 288 h; outline: as §2
[12] = Solubility of the compound in 100 gram of water; assay type: physicochemical; details: buffer
Outline: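 Water solubility was measured at 37 °C as the mass of compound dissolving in 100 g of H2O.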

[13] = system: SW-620; assay: Cytotoxicity against human SW620 cells after 72 hrs by MTT assay; assay type: functional, cell-based; details: sw-620; outline: as §1
[14] = system: Mus musculus; assay: Toxicity in BALB/c mouse assessed as induction of small intestine damage at 120 umol/kg, po administered daily once for 12 days; assay type: organism-based; details: in vivo, 288 h; outline: as §2

| SMILES | IC50 ([1]; Mus musculus, CT26, 72 h) [µM] | IC50 ([2]; Homo sapiens, MCF7, 72 h) [µM] | IC50 ([3]; Homo sapiens, MDA-MB-435, 72 h) [µM] | IC50 ([4]; Homo sapiens, HCT-116, 72 h) [µM] | IC50 [5] [µM] | IC50 ([6]; Homo sapiens, PC-3, 72 h) [µM] | IC50 [7] [µM] | IC50 ([8]; Mus musculus, B16-F10, 72 h) [µM] | IC50 ([9]; Mus musculus, 4T1, 72 h) [µM] | also measured |
| --- | --- | --- | --- | --- | --- | --- | --- | --- | --- | --- |
| COC(=O)C(/N=C/c1c(O)c(O)c(C(C)C)c2cc(C)c(-c3c(C)cc4c(C(C)C)c(O)c(O)c(/C=N/C(C(=O)OC)c5c[nH]c6ccccc56)c4c3O)c(O)c12)c1c[nH]c2ccccc12 (configuration not stated) | > 40 | > 40 | > 40 | > 40 | > 40 | > 40 | > 40 | > 40 | > 40 | – |
| Cc1cc2c(C(C)C)c(O)c(O)c(C=O)c2c(O)c1-c1c(C)cc2c(C(C)C)c(O)c(O)c(C=O)c2c1O [GOSSYPOL] | – | 12.6 | – | – | 12.6 | – | – | – | 18.8 | Activity [10]: Non-toxic; Activity [11]: Toxic; IC50 ([1]; ct26): 2.21 µM and 13.6 µM; IC50 ([2]; mcf7): 21.6 µM; IC50 ([3]; mda-mb-435): 11.8 µM and 33.2 µM; IC50 ([4]; hct-116): 3.33 µM and 22 µM; solubility [12]: < 0.001 g; IC50 [13]: 17.2 µM; IC50 ([6]; pc-3): 9.14 µM and 22.4 µM; IC50 ([8]; b16-f10): 5.54 µM and 18 µM; IC50 ([9]; 4t1): 21.5 µM; Activity [14]: Toxic |
| CO[C@@H](c1ccc([N+](=O)[O-])cc1)[C@H](CO)/N=C/c1c(O)c(O)c(C(C)C)c2cc(C)c(-c3c(C)cc4c(C(C)C)c(O)c(O)c(/C=N/[C@@H](CO)[C@@H](OC)c5ccc([N+](=O)[O-])cc5)c4c3O)c(O)c12 | > 40 | > 40 | > 40 | 17.7 | > 40 | > 40 | > 40 | > 40 | > 40 | – |
| Cc1cc2c(C(C)C)c(O)c(O)c(/C=N/C3C(=O)N4[C@@H]3SC(C)(C)[C@@H]4C(=O)O)c2c(O)c1-c1c(C)cc2c(C(C)C)c(O)c(O)c(/C=N/C3C(=O)N4[C@@H]3SC(C)(C)[C@@H]4C(=O)O)c2c1O (single isomer, unassigned) | > 40 | > 40 | > 40 | > 40 | > 40 | > 40 | > 40 | > 40 | > 40 | – |

Reference: ChEMBL document CHEMBL1212914, “A novel water-soluble gossypol derivative increases chemotherapeutic sensitivity and promotes growth inhibition in colon cancer” (J Med Chem, 2010)
